Results gathered from unrelated publications.
Protocols differ between the studies behind these lines. pIC50: −log10 of the molar value.
ABL1: Tyrosine-protein kinase ABL1 (ABL1, Homo sapiens, UniProt P00519)
gag-pol reverse transcriptase: Gag-Pol polyprotein, reverse transcriptase (gag-pol, Human immunodeficiency virus 1, UniProt P03366)
gyrA: DNA gyrase subunit A (gyrA, Escherichia coli K-12, UniProt P0AES4)
PRKACA: cAMP-dependent protein kinase catalytic subunit alpha (PRKACA, Homo sapiens, UniProt P17612)
EP300: Histone acetyltransferase p300 (EP300, Homo sapiens, UniProt Q09472)

SMILES | target | observed | action | method | pH | pIC50
CC1(C)C(/C=C/C=C2/N(CCCc3ccccc3)c3ccc4ccccc4c3C2(C)C)=[N+](CCCc2ccccc2)c2ccc3ccccc3c21 | Protein arginine N-methyltransferase 6 (PRMT6, Homo sapiens, UniProt Q96LA8) | enzyme activity | inhibitor | radiometric |  | 6.12
CCN1CCN(Cc2ccc(C(=O)Nc3ccc(C)c(Oc4ccc5c(c4)CC(=O)N5)c3)cc2C(F)(F)F)CC1 | ABL1 | enzyme activity | inhibitor |  |  | 5.74
N#Cc1ccc(Nc2nc(N)cc(Oc3ccc(-c4ccc(C#N)cc4)c(C#N)c3)n2)cc1 | gag-pol reverse transcriptase | enzyme activity | inhibitor |  |  | 7.05
Cc1cc(C)cc(S(=O)(=O)c2c(C(=O)NCCNS(=O)(=O)c3cccs3)[nH]c3ccc(Cl)cc23)c1 | gag-pol reverse transcriptase | enzyme activity | inhibitor | ELISA |  | 6.85
Cc1cnc(-c2ccc(-c3ccc(NC(=O)Nc4c(F)cc(F)cc4F)cc3F)c3c2C(=O)NC3)[nH]1 | STE20-like serine/threonine-protein kinase (SLK, Homo sapiens, UniProt Q9H2G2) | enzyme activity | inhibitor |  |  | 7.84
O=C(Nc1ccn(Cc2ccc(O)cc2C(F)(F)F)n1)c1c(F)cccc1F | 5-hydroxytryptamine receptor 3A (HTR3A, Homo sapiens, UniProt P46098) | ion current | inhibitor |  |  | < 5.00
Cc1ccc(S(=O)(=O)NCCCNC(=O)c2[nH]c3ccc(Cl)cc3c2S(=O)(=O)c2cc(C)cc(C)c2)cc1 | gag-pol reverse transcriptase | enzyme activity | inhibitor | ELISA |  | 6.80
CNC(=O)c1ccccc1Nc1cc(Nc2cc(C)c(C3CCN(CCCCCCNC(=O)COc4cccc5c4C(=O)N(C4CCC(=O)NC4=O)C5=O)CC3)cc2OC(C)C)ncc1C(F)(F)F (centres unmarked) | Protein-tyrosine kinase 2-beta (PTK2B, Homo sapiens, UniProt Q14289) | enzyme activity | inhibitor |  |  | 6.53
N#Cc1ccc(Nc2nc(N)cc(Oc3ccc(-c4ccccc4C#N)cc3F)n2)cc1 | gag-pol reverse transcriptase | enzyme activity | inhibitor |  |  | 7.00
CC(C)Oc1c(NC(=O)c2ccc(NC(=O)[C@H](CC(N)=O)NC(=O)c3ccc(NC(=O)c4ccc(C#N)cc4)cc3)cc2)ccc(C(=O)NC2CCNCC2)c1O | gyrA | enzyme activity | inhibitor |  |  | 6.30
Cc1cc(C)cc(S(=O)(=O)c2c(C(=O)NCCCNS(=O)(=O)c3ccc(Br)cc3)[nH]c3ccc(Cl)cc23)c1 | gag-pol reverse transcriptase | enzyme activity | inhibitor | ELISA |  | 6.80
CC(C)Oc1c(NC(=O)c2ccc(NC(=O)[C@H](CC(N)=O)NC(=O)c3cccc(-c4cccc(C#N)c4)c3)cc2)ccc(C(=O)Nc2ccc(C(=O)O)cc2)c1O | gyrA | enzyme activity | inhibitor |  |  | < 4.30
N#Cc1ccc(Nc2nc(N)cc(Oc3c(F)cc(-c4ccc(C#N)cc4)cc3F)n2)cc1 | gag-pol reverse transcriptase | enzyme activity | inhibitor |  |  | 7.70
C/C(=C\c1ccc(C#N)cc1)C(=O)Nc1ccc(C(=O)N[C@@H](CC(N)=O)C(=O)Nc2ccc(C(=O)Nc3ccc(C(=O)Nc4ccc(C(=O)O)cc4)c(O)c3OC(C)C)cc2)cc1 | gyrA | enzyme activity | inhibitor |  |  | 6.70
N#Cc1ccc(Nc2nc(N)cc(Oc3ccc(-c4ccc(C#N)cc4)c(Cl)c3)n2)cc1 | gag-pol reverse transcriptase | enzyme activity | inhibitor |  |  | 7.40
O=C1NC(=O)/C(=C/c2ccc(OCCNc3nc4c(cnn4C4CCCC4)c(=O)[nH]3)c(F)c2)S1 | cGMP-dependent 3',5'-cyclic phosphodiesterase (PDE2A, Homo sapiens, UniProt O00408) | enzyme activity | inhibitor |  |  | 7.24
N#Cc1ccc(Nc2nc(N)cc(Oc3ccc(-c4ccc(C#N)cc4)cc3F)n2)cc1 | gag-pol reverse transcriptase | enzyme activity | inhibitor |  |  | 7.52
COc1ccc(S(=O)(=O)NCCCCCNC(=O)c2[nH]c3ccc(Cl)cc3c2S(=O)(=O)c2cc(C)cc(C)c2)cc1 | gag-pol reverse transcriptase | enzyme activity | inhibitor | ELISA |  | 6.80
CC(C)Oc1c(NC(=O)c2ccc(NC(=O)[C@H](CC(N)=O)NC(=O)c3ccc(NC(=O)c4ccc(C#N)cc4)cc3)cc2)ccc(C(=O)Nc2ccncc2)c1O | gyrA | enzyme activity | inhibitor |  |  | 6.05
CCOC(=O)N1CCC(CN(Cc2ccc(Cl)cc2)Cc2ccc([N+](=O)[O-])s2)C1 (centres unmarked) | Oxysterols receptor LXR-alpha (NR1H3, Homo sapiens, UniProt Q13133) | ligand displacement |  | radioligand |  | 4.89
N#Cc1ccc(Nc2nc(N)cc(Oc3ccc(-c4ccc(C#N)cc4)cc3C#N)n2)cc1 | gag-pol reverse transcriptase | enzyme activity | inhibitor |  |  | 7.52

SMILES | target | observed | action | method | pH | pIC50
CC(C)Oc1c(NC(=O)c2ccc(NC(=O)[C@H](CC(N)=O)NC(=O)c3ccc(NC(=O)c4cc(=O)c(O)c[nH]4)cc3)cc2)ccc(C(=O)Nc2ccc(C(=O)O)cc2)c1O | gyrA | enzyme activity | inhibitor |  |  | 5.44
N#Cc1ccc(Nc2nc(N)cc(Oc3ccc(-c4ccc(C#N)cc4)cc3C(F)(F)F)n2)cc1 | gag-pol reverse transcriptase | enzyme activity | inhibitor |  |  | 7.15
CCOCc1nc(O)c(-c2nnc(Cc3ccc(Cl)cn3)o2)c(O)c1-c1c(OC)cccc1OC | Alpha-2A adrenergic receptor (ADRA2A, Homo sapiens, UniProt P08913) | ligand displacement |  | radioligand |  | < 4.52
CC(C)Oc1c(NC(=O)c2ccc(NC(=O)[C@H](CC(N)=O)NC(=O)c3ccc(NC(=O)c4ccc(C#N)cn4)cc3)cc2)ccc(C(=O)Nc2ccc(C(=O)O)cc2)c1O | gyrA | enzyme activity | inhibitor |  |  | 6.05
CC(C)c1cccc2c(-c3ccccc3)cc(-c3ccc(-c4ccc(C(=O)O)cc4)[nH]3)nc12 | Retinoic acid receptor alpha (RARA, Homo sapiens, UniProt P10276) | reporter gene | antagonist |  |  | 7.82
Cc1cc(C)cc(S(=O)(=O)c2c(C(=O)NCCCNS(=O)(=O)c3cccs3)[nH]c3ccc(Cl)cc23)c1 | gag-pol reverse transcriptase | enzyme activity | inhibitor | ELISA |  | 6.72
N#C/C(=C\c1cccn1S(=O)(=O)c1ccccc1)S(=O)(=O)c1ccccc1 | Protein phosphatase methylesterase 1 (Homo sapiens, UniProt Q9Y570) | enzyme activity | inhibitor |  |  | < 4.70
CC/C(=N\NC(=O)C(C)Nc1ccccc1)c1ccc(O)c(C)c1O (centres unmarked) | PRKACA | enzyme activity | inhibitor |  |  | 7.65
CC(C)Oc1c(NC(=O)c2ccc(NC(=O)[C@H](CC(N)=O)NC(=O)c3ccc(NC(=O)c4ccc(C#N)cc4)cc3)cc2)ccc(C(=O)O)c1O | gyrA | enzyme activity | inhibitor |  |  | 5.03
O=C1N=C(Nc2ccccc2)S/C1=C\c1ccccc1OCc1cn(Cc2ccccc2Br)nn1 | Aldo-keto reductase family 1 member A1 (AKR1A1, Homo sapiens, UniProt P14550) | enzyme activity | inhibitor | absorbance | pH 6.2 | 4.21
Cc1cc(C)cc(S(=O)(=O)c2c(C(=O)NCCNS(=O)(=O)c3ccc(-c4ccccc4)cc3)[nH]c3ccc(Cl)cc23)c1 | gag-pol reverse transcriptase | enzyme activity | inhibitor | ELISA |  | 6.74
Nc1ncnc2c1c(Cc1cccc3ccccc13)nn2CC1CCNCC1 | ABL1 | enzyme activity | inhibitor |  |  | < 4.70
COc1ccc(S(=O)(=O)NCCCCNC(=O)c2[nH]c3ccc(Cl)cc3c2S(=O)(=O)c2cc(C)cc(C)c2)cc1 | gag-pol reverse transcriptase | enzyme activity | inhibitor | ELISA |  | 6.89
COc1ccc(S(=O)(=O)ON=C2C=C(C)C(=O)C(C)=C2)cc1 | EP300 | enzyme activity | inhibitor | fluorescence |  | 5.70
COc1ccc2c(Oc3ccc4c(C(=O)Nc5ccccc5N)cccc4c3)ccnc2c1 | PRKACA | enzyme activity | inhibitor |  |  | < 6.30
COc1ccc(-c2oc3ncnc(NCc4ccccc4)c3c2-c2ccc(OC)cc2)cc1 | Receptor tyrosine-protein kinase erbB-2 (ERBB2, Homo sapiens, UniProt P04626) | enzyme activity | inhibitor | radiometric |  | 5.34
CC(C)Oc1c(NC(=O)c2ccc(NC(=O)[C@H](CC(N)=O)NC(=O)c3ccc(NC(=O)c4ccc(NC(=O)c5ccc([N+](=O)[O-])cc5)cc4)cc3)cc2)ccc(C(=O)Nc2ccc(C(=O)O)cc2)c1O | gyrA | enzyme activity | inhibitor |  |  | 5.60
Cc1cc(C)cc(S(=O)(=O)c2c(C(=O)NCCCNS(=O)(=O)c3ccc(Cl)cc3)[nH]c3ccc(Cl)cc23)c1 | gag-pol reverse transcriptase | enzyme activity | inhibitor | ELISA |  | 7.11
N#Cc1ccc(Nc2nc(N)cc(Oc3ccc(-c4ccc(C#N)cc4)c(C(F)(F)F)c3)n2)cc1 | gag-pol reverse transcriptase | enzyme activity | inhibitor |  |  | 7.05
CCCCCCCCCCCCCCCc1cccc(O)c1C(=O)O | EP300 | enzyme activity | inhibitor | radiometric |  | < 3.70
